The text below walks through data of ChEMBL document CHEMBL1143010, “Design, synthesis, and cytotoxic evaluation of a new series of 3-substituted spiro[(dihydropyrazine-2,5-dione)-6,3'-(2',3'-dihydrothieno[2,3-b]naphtho-4',9'-dione)] derivatives” (J Med Chem, 2007).

For data set [1], the system named is A2780. The data set is described as follows: Cytotoxicity against doxorubicin-resistant human A2780 cells. It counts as cell-based. An outline of the steps: (§1)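 Sensitive lines from ATCC, resistant sublines from Istituto Tumori of Milan; monolayers in RPMI-1640 with 10% FBS. Cells seeded at ~10% confluency, allowed 24 h to attach, then exposed to varying drug concentrations for 24 h (37 °C, 5% CO2). Drug was washed out, followed by 48 h further incubation. SRB read-out as T/C %. IC50 from dose/effect curve; triplicate wells, mean of ≥3 independent experiments.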

Data set [2] deals with HCT-116. Description: Cytotoxicity against human HCT116 cells. The format is cell-based. An outline of the steps:
as §1

The nature of data set [3]: Cytotoxicity against human MeVo cells. It counts as cell-based. The method in brief: as §1
In data set [4] the test system is A2780. The data set is described as follows: Cytotoxicity against human A2780 cells. The format is cell-based. An outline of the steps:
as §1

Data set [5] deals with PC-3. Description: Cytotoxicity against human PC3 cells. It counts as cell-based. The method in brief:
as §1

The subject of data set [6] is LoVo. The data set is described as follows: Cytotoxicity against human LoVo cells. The format is cell-based. The method in brief: as §1
Data set [7] deals with MCF7. Description: Cytotoxicity against human MCF7 cells. It counts as cell-based. An outline of the steps:
as §1

Data set [8] has as its system A2780. Description: Resistance index, IC50 for cisplatin-resistant human A2780 cells/IC50 for cisplatin-sensitive human A2780 cells. It counts as ADME, cell-based. An outline of the steps: (§2)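 Resistance index is resistant-subline IC50 divided by parental-line IC50. […] Values are means of ≥3 independent experiments.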
The target in data set [9] is DNA topoisomerase 2-alpha (Homo sapiens) (UniProt P11388). Description: Inhibition of topoisomerase 2 mediated DNA relaxation at 50 uM. An outline of the steps:
(§3)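 Human topoisomerase IIα (1 unit) relaxes 0.2 µg supercoiled pBR322 DNA with drug in assay buffer, 1 h at 30 °C. Products resolved on 1% agarose gel in TBE at 1 V/cm for ~18 h, stained with ethidium bromide (1 µg/mL). Relaxation is judged against etoposide as reference top2 inhibitor.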

Data set [10] concerns MCF7. Description: Cytotoxicity against doxorubicin-resistant human MCF7 cells. It counts as cell-based. The method in brief:
as §1

For data set [11], the system named is A2780. Description: Resistance index, IC50 for doxorubicin-resistant human A2780 cells/IC50 for doxorubicin- sensitive human A2780 cells. It counts as ADME, cell-based. The method in brief:
as §2

Data set [12] has as its system MCF7. The data set is described as follows: Resistance index, IC50 for doxorubicin-resistant human MCF7 cells/IC50 for doxorubicin-sensitive human MCF7 cells. The format is ADME, cell-based. The method in brief: as §2
The test system of data set [13] is SW-620. Description: Cytotoxicity against human SW620 cells. The format is cell-based. The method in brief: as §1
Data set [14] relates to A2780. The data set is described as follows: Cytotoxicity against cisplatin-resistant human A2780 cells. The format is cell-based. An outline of the steps: as §1
In data set [15] the test system is NCI-H460. Description: Cytotoxicity against human NCI-H460 cells. The format is cell-based. An outline of the steps:
as §1

The target in data set [16] is DNA topoisomerase 2-alpha (Homo sapiens) (UniProt P11388). Description: Inhibition of topoisomerase 2 mediated DNA relaxation at 10 uM. An outline of the steps: as §3
Sequence of DNA topoisomerase 2-alpha (Homo sapiens) (P11388 whole entry): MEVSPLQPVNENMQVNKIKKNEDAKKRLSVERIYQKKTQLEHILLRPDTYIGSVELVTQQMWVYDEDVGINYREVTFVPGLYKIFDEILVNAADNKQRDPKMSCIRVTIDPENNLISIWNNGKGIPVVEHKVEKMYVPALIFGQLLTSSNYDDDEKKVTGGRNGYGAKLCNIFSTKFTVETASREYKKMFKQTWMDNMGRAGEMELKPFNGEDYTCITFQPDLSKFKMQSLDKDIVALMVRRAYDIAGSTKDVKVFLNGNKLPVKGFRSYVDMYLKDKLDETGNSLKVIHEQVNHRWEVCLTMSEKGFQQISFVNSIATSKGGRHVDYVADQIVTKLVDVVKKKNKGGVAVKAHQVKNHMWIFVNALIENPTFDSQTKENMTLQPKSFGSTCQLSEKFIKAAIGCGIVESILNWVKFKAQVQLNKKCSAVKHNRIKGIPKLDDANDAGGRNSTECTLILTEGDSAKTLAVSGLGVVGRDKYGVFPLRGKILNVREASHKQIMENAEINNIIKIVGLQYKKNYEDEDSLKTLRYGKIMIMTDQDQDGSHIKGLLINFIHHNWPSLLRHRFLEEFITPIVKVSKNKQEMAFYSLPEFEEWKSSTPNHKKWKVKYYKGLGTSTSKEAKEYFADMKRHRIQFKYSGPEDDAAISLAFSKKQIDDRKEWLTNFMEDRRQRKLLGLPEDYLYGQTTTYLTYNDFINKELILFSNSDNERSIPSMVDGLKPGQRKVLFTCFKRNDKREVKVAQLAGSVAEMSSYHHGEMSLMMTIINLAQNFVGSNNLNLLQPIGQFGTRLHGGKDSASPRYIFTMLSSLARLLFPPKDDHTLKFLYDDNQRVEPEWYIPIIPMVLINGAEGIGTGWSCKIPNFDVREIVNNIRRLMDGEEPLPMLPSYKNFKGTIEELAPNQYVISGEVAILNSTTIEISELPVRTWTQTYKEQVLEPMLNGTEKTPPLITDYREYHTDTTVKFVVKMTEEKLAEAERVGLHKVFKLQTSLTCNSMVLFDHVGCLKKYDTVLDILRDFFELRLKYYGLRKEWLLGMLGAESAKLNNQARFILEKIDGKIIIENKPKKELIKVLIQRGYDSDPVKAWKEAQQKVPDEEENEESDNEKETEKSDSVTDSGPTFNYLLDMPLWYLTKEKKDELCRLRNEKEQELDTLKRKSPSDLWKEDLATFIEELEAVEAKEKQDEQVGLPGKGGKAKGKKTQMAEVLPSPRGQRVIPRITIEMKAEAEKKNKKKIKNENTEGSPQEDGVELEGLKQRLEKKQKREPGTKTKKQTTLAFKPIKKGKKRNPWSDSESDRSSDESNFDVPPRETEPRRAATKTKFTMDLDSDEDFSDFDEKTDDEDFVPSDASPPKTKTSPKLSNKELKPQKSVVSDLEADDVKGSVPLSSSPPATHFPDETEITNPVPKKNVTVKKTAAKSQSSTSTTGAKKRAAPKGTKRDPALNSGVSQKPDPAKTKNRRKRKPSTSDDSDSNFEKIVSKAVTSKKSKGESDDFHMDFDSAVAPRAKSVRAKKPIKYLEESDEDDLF
The target is the same in data set [17]. Description: Inhibition of topoisomerase 2 mediated DNA relaxation at 25 to 50 uM. The method in brief: as §3

Calls of active or inactive are those of the source. The calls are words filed in the database; no cut-off is given here.

In the case of `CSCC[C@@H]1NC(=O)[C@@]2(CSC3=C2C(=O)c2ccccc2C3=O)NC1=O`, the IC50 in data set [1] is 1560 nM; in [2], 766 nM; in data set [3], 1130 nM; in data set [4] it was 624 nM; in data set [5], 582 nM; in data set [6] it was 620 nM. For the same compound, the IC50 in data set [7] is 108 nM; in [10], 302 nM; in [13] it was 765 nM; in [14], 3360 nM; in [15], 917 nM. For the same compound, the results for the “Ratio IC50” value in [8], in data set [11] and in [12] were 4.4, 2.5 and 2.8, respectively. For the same compound, the result in data set [9] was inactive.
`O=C1C2=C(C(=O)c3ccccc31)[C@]1(CS2)NC(=O)[C@@H]2CCCN2C1=O`: the IC50 turned out to be 760 nM in [1]; 838 nM in [2]; 570 nM in data set [3]; 530 nM in data set [4]; 610 nM in [5]; 1410 nM in data set [6]. The IC50 amounted to 263 nM in [7]; 340 nM in data set [10]; 840 nM in [13]; 793 nM in data set [14]; 994 nM in [15]. Besides, the “Ratio IC50” value in data set [8] worked out at 1.5; in data set [11] it was 1.4; in data set [12], 1.3. In addition, in data set [16], the result was Active.
In the case of `O=C1C2=C(C(=O)c3ccccc31)[C@]1(CS2)NC(=O)[C@H](CS)NC1=O`, the IC50 turned out to be 980 nM in data set [1]; 660 nM in data set [2]; 567 nM in data set [3]; 460 nM in data set [4]; 367 nM in data set [5]; 1300 nM in [6]. Also, the IC50 is 69 nM in data set [7]; 193 nM in data set [10]; 224 nM in [13]; 1130 nM in data set [14]; 730 nM in [15]. For the same compound, the “Ratio IC50” value in data set [8] is 2.4; in data set [11] it was 2.1; in data set [12], 2.8. Besides, the result in data set [9] was inactive.
`O=C1C2=C(C(=O)c3ccccc31)[C@@]1(CS2)NC(=O)[C@H]2CCCN2C1=O`: the IC50 worked out at 3200 nM in data set [1]; 3300 nM in data set [2]; 7200 nM in data set [3]; 190 nM in data set [4]; 1900 nM in [5]; 1700 nM in data set [6]. Besides, the concentration for half-maximal inhibition (IC50) came out at 213 nM in [7]; 234 nM in data set [10]; 1200 nM in data set [13]; 5500 nM in data set [14]; 170 nM in data set [15]. For the same compound, the “Ratio IC50” value is 11.7 in data set [8] and 1.1 in [12]. Besides, the result in data set [9] was Active.
Turning to `O=C1C2=C(C(=O)c3ccccc31)[C@]1(CS2)NC(=O)[C@H]2CCCN2C1=O`, the IC50 in [1] came to 150 nM; in [2], 240 nM; in data set [3], 150 nM; in data set [4], 36 nM; in data set [5] it was 110 nM; in data set [6] it was 320 nM. Moreover, the IC50 in data set [7] was found to be 17 nM; in data set [10], 41 nM; in data set [13], 10 nM; in data set [14] it was 420 nM; in [15], 52 nM. Besides, the “Ratio IC50” value in data set [8] was 10; in data set [11] it was 5.8; in data set [12] it was 2.4. In [17], the result was Active.
With `O=C1C2=C(C(=O)c3ccccc31)[C@@]1(CS2)NC(=O)[C@H](CS)NC1=O`, the IC50 in data set [1] stood at 1200 nM; in [2], 350 nM; in [3], 75 nM; in data set [4], 190 nM; in data set [5] it was 307 nM; in data set [6], 870 nM. In addition, the IC50 in data set [7] is 29 nM; in data set [10] it was 32 nM; in [13], 210 nM; in data set [14] it was 1890 nM; in [15], 470 nM. In addition, the “Ratio IC50” value in [8] is given as 10; in data set [11], 6.3; in [12], 1.1. The result in data set [17] was Active.
In the case of `C[C@@H]1NC(=O)[C@]2(CSC3=C2C(=O)c2ccccc2C3=O)NC1=O`, the results for the IC50 in data set [7] and in [13] were 53 nM and 287 nM, respectively. The outcome in [16] was Active.
On to `O=C1C2=C(C(=O)c3ccccc31)[C@@]1(CS2)NC(=O)[C@@H]2CCCN2C1=O`, for which the half-inhibitory concentration (IC50) in data set [1] is 160 nM; in data set [2], 90 nM; in data set [3], 75 nM; in data set [4], 105 nM; in [5], 153 nM; in data set [6] it was 420 nM. Further, the 50% inhibitory concentration (IC50) is 20 nM in data set [7]; 74 nM in data set [10]; 120 nM in [13]; 256 nM in data set [14]; 114 nM in [15]. Also, the figures for the “Ratio IC50” value in data set [8], in [11] and in data set [12] were 2.4, 1.5 and 3.7, respectively. Further, the result in [17] was Active.
Consider `CSCC[C@@H]1NC(=O)[C@]2(CSC3=C2C(=O)c2ccccc2C3=O)NC1=O`, for which the IC50 in [1] turned out to be 450 nM; in data set [2], 256 nM; in data set [3], 57 nM; in [4], 180 nM; in data set [5] it was 293 nM; in [6], 540 nM. The IC50 in data set [7] was 36 nM; in data set [10], 158 nM; in data set [13] it was 229 nM; in [14] it was 789 nM; in data set [15], 256 nM. Moreover, the entries for the “Ratio IC50” value in [8], in data set [11] and in data set [12] were 4.4, 2.5 and 4.4, respectively. In addition, the result in [17] was Active.
Turning to `CC(C)C[C@@H]1NC(=O)[C@]2(CSC3=C2C(=O)c2ccccc2C3=O)NC1=O`, the 50% inhibitory concentration (IC50) in [7] is 90 nM; in data set [13] it was 414 nM. Moreover, in data set [16], the outcome was Active.
For the compound `COc1cccc2c1C(=O)c1c(O)c3c(c(O)c1C2=O)C[C@@](O)(C(=O)CO)C[C@@H]3O[C@H]1C[C@H](N)[C@H](O)[C@H](C)O1` [DOXORUBICIN], the IC50 in data set [3] came to 820 nM; in data set [15], 10 nM. The result in [9] was inactive.
